SKKanGAS inh – SKKanGAS growth inhibition; S. pyogenes SKKanGAS, kanamycin growth, BacTiter-Glo, 6 h; inhibition, % at 7.5 µM; hit rate 1.3% among 300,000; AID 1662;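 active = mean replicate score, as percent of positive control median, at least 50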;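 also: strain carries kanamycin resistance gene driven by streptokinase promoter and grows in 40 µg/ml kanamycin; loss of luminescence reflects streptokinase promoter inhibition or plain growth inhibition; 0% = median of DMSO wells and 100% = positive control at its reference dose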
CSC inhib – blocks cancer stem cells | cancer stem cell-like cells viability, luminescence | inhibition, % at 7.5 µM | hit rate 1.1% among 300,000; in the data active = inhibition above about 75%; tested in HMLE shEcad cells
Beta apoptosis – blocks beta cell apoptosis | protection from apoptosis, % (test concentration not listed) | hit rate 0.8% among 300,000 | AID 435005 | INS-1E cytokine-induced death, ATP luminescence, 48 h; percent of positive-control rescue, neutral wells zero;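 active = Every replicate reaches about 75%, or at least half do and their mean reaches it too, limit read from the data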;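 also: 0% = cytokine-treated negative control wells and 100% = positive control rescue; higher means more ATP so stronger rescue from cytokine killing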
Mdm2-MdmX inh – disrupts the human Mdm2-MdmX interaction | inhibition, % at 8 µM | O15151+Q00987 | SaOS-2 split-luciferase Mdm2/MdmX complementation, luminescence | AID 485346 | hit rate 3% among 330,000;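 active = inhibition of at least 50% at 8 µM in the primary screen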
Target sequence (O15151 whole entry, looked up): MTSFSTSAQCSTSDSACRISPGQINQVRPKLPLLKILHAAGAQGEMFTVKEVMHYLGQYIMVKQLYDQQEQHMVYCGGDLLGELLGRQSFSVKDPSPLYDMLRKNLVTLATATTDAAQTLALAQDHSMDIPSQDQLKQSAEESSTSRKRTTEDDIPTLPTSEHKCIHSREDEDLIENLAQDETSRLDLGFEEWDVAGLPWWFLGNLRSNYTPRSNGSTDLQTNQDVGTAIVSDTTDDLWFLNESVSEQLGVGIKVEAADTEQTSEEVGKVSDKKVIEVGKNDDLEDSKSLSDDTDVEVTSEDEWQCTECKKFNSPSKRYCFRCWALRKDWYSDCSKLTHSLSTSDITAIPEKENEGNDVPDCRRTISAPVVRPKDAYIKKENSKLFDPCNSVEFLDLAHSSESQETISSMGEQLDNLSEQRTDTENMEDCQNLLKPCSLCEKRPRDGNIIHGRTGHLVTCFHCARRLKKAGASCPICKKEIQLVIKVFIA
Target sequence (Q00987 whole entry, looked up): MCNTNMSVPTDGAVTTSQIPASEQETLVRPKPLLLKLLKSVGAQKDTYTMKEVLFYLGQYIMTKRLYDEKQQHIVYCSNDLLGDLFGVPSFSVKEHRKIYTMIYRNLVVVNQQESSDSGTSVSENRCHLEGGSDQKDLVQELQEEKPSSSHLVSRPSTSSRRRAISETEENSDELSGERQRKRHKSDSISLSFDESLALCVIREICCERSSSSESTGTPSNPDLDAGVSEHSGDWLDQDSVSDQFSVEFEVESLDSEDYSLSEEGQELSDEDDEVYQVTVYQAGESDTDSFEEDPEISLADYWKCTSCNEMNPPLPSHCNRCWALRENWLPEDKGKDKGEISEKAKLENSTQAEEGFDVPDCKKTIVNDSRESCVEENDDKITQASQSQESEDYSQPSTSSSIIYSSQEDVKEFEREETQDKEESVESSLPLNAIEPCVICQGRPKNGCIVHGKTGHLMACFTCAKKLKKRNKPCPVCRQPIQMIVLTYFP
Lmaj promast – inhibitors of Leishmania major promastigote growth; Leishmania major promastigotes, resazurin fluorescence viability; inhibition, % at 10 µM; hit rate 9% among 200,000; AID 1063; in the data active = inhibition above about 50%;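 also: promastigotes grown with compound for 44 hours at 28 °C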
T cruzi inh – blocks replication of Trypanosoma cruzi; T. cruzi beta-gal in NIH3T3, luminescence, 90 h; inhibition, % (concentration not given with the values); hit rate 1.4% among 300,000;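 active = mean inhibition across valid replicates above about 55%, limit read from the data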;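 also: signal also drops with host cell toxicity which is not excluded here; 0% = plate median of DMSO wells and 100% = zero luminescence signal; higher percent means less beta-gal luminescence so fewer parasites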
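Test system: β-gal T. cruzi (Tulahuen C4) inside NIH/3T3 cells / Quantity: 5,000 cells/well / Measured by: luminescence from GalScreen with 0.05% NP40, read after 60 min / Medium: DMEM plus 2% FBS / Measure: parasite load inhibition, % / Reagent: Tulahuen C4 trypomastigotes, 5000/well / Schedule: co-culture of at least 90 h after 3 h attachment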
* marks the source's active call; other numbers are inactive results; ? = inconclusive; / = no result given. Rows were chosen to be rich in hits. Some 9.4% of all compounds tested hit in one or more screens of this group.

SMILES | SKKanGAS inh | CSC inhib | Beta apoptosis | Mdm2-MdmX inh | Lmaj promast | T cruzi inh
Cc1ccc(NC(=O)Nc2ccc3c(c2)nc(C)n3C)cc1 | -3 | 2 | -8 | -88 | 0 | 21
COc1cc(C2NC(=O)C(C#N)=C(Nc3cccc(C)c3)S2)ccc1O (stereo not given) | 2 | -8 | -7 | 15 | / | 5
COc1cccc(CN2CCN(C(=S)NCc3ccc(Cl)cc3)CC2)c1 | 0 | -22 | / | -11 | 89* | 7
Cn1cc(CN2CCCC(CO)(Cc3cccc(Cl)c3)C2)cn1 (stereo not given) | -11 | 10 | 3 | 8 | 81* | 22
Cc1ccc(S(=O)(=O)Nc2cccc3c2CCCC3)cc1 | 14 | 2 | / | -5 | 54* | 12
Cc1onc(-c2ccccc2)c1C(=O)NC(=S)NNC(=O)c1ccco1 | 78* | 5 | 4 | -9 | / | -44
Cc1cc(C)cc(NC(=O)c2ccc([N+](=O)[O-])o2)c1 | 25 | / | / | 32 | 100* | 20
O=C(N/N=C/c1cc([N+](=O)[O-])cc(Br)c1O)C12CC3CCC(CC(C3)C1)C2 | 51* | 45 | -2 | 36 | / | -18
Cc1c(Cl)cccc1NC(=O)COC(=O)c1c2c(nc3ccccc13)CCN(Cc1ccccc1)C2 | 31 | 26 | 15 | 38 | 99* | 68*
Cc1sc(NC(=O)c2ccco2)c(CN2CCN(Cc3ccccc3)CC2)c1C | 12 | -11 | -5 | 19 | 35 | 59*
CN1CCN(c2nc(-c3cc4ccccc4o3)cs2)CC1 | 0 | -18 | -8 | -82 | 69* | 8
CC(C)(C)c1cnnn1-c1ccc(C(=O)CCl)cc1 | ? | -11 | -12 | 48 | 69* | -9
COc1ccc2o/c(=N\O)c(C(=O)Nc3ccccc3OC)cc2c1 | 1 | -6 | 7 | 39 | 97* | -13
CCC(=O)Nc1ccc(C2C(=O)c3ccccc3C2=O)cc1 | 13 | 4 | 11 | -29 | / | 9
CCOC(=O)C1CCCN(/C=C2\SC(=S)N(CC)C2=O)C1 (stereo not given) | 0 | / | / | 24 | / | 8
CCN(Cc1nc2cc(Cl)ccc2c(=O)[nH]1)C(=O)c1ccc(C)c(NC(=O)c2ccco2)c1 | / | -5 | 2 | 37 | / | /
COc1cc(C)c(Cc2cnc(N)nc2N)cc1OC | 52* | -16 | -10 | / | / | 7
Cc1ccc2nc(/C(C#N)=C\c3cc(O)ccc3[N+](=O)[O-])[nH]c2c1 | 7 | -13 | / | 12 | -3 | 4
O=[N+]([O-])c1cc(-c2cnc3ccccc3n2)ccc1Oc1ccc(Cl)cc1 | 0 | 77* | 5 | 7 | -12 | 0
CSc1ccc(/C=N/Nc2nc(C)cc(=O)[nH]2)cc1 | 4 | -6 | 4 | -9 | 16 | -7
O=C(NNC(=O)c1cc(-c2ccc(Cl)c(Cl)c2)nc2ccccc12)Nc1ccccc1 | 76* | 92* | 9 | 50 | 61* | 43
CCCc1ccc(C(=O)NNC(=O)c2ccc(Cl)cc2)cc1 | 0 | -5 | 3 | 1 | -3 | 14
Cc1ccc(C)n1-c1ccc(C(=O)Nc2ccccc2)cc1 | 8 | 16 | ? | 16 | 12 | -21
O=C1N(Cc2cccnc2)C[C@@H]2C[C@@H](c3cccc(OC4CCCC4)c3)N3CCC[C@@]123 | 10 | 4 | / | -23 | 3 | 27
CN(C)C(=O)c1cn(-c2ccccc2)nc1-c1cccs1 | 3 | -7 | -5 | 11 | 54* | 0
SMILES | SKKanGAS inh | CSC inhib | Beta apoptosis | Mdm2-MdmX inh | Lmaj promast | T cruzi inh
COC(=O)C1=C(CCc2ccccc2)NC(=O)NC1c1ccc(Cl)cc1 (stereo not given) | 5 | 6 | -1 | -2 | / | 17
O=C(N/N=C/c1ccccc1[N+](=O)[O-])c1cnccn1 | -2 | -19 | -36 | -14 | / | -4
COc1ccc(-c2c[n+]3c(n2-c2ccccc2)SCC3)cc1 | -2 | -4 | / | 41 | / | 61*
Cc1ccc(NC(=O)CN2C(=O)NC(C)(CC(C)C)C2=O)c(Br)c1 (stereo not given) | / | -7 | 4 | 1 | / | /
O=C(NC1CCN(Cc2ccccc2)CC1)c1c(Cl)cccc1Cl | -1 | -2 | 5 | -31 | / | 12
COc1ccc(NC(=O)CN(C)C(=O)C2CC(=O)N(c3ccc4c(c3)OCCO4)C2)cc1 (stereo not given) | -4 | -9 | -6 | 7 | / | -5
CC(=O)N1N=C(c2ccccc2OC(=O)/C=C/c2ccccc2)CC1c1ccccc1 (stereo not given) | 5 | 7 | -3 | 28 | / | -23
COc1cc2c(cc1OC)-c1c(OC)c(OC)cc3ccnc(c13)C2=O | 12 | 61 | 112* | 30 | 63* | 21
O=C(Nc1cccc(-c2cn3cccnc3n2)c1)c1ccco1 | 1 | -11 | 2 | -26 | 100* | 68*
CN(C)c1ccc(NC(=O)CN2CCC(NC(=O)C3CCCCC3)CC2)cc1 | -6 | -1 | 2 | -13 | / | -3
Cc1cc(N2CCN(C)CC2)nc2ccc(NC(=S)NCCN3CCc4ccccc4C3)cc12 | 6 | 11 | -8 | 23 | 100* | 56*
COC(=O)c1c(NC(=O)CN2CCC3(O)CCCCC3C2c2cc(OC)ccc2OC)sc(C)c1C (stereo not given) | 19 | 16 | -6 | 40 | 44 | 31
Cc1ccc(C)c2sc(NC(=O)c3ccc(N4CCCCC4)c([N+](=O)[O-])c3)nc12 | 18 | / | / | 38 | 81* | 0
C=CC(C)(C)c1c2occc2c(O)c2ccc(=O)oc12 | / | / | / | 18 | / | /
CCOC(=O)C1CCCN(Cc2ccc3c(c2)OCO3)C1 (stereo not given) | -2 | -5 | 4 | 5 | 92* | 47
COc1cccc(CC(NC(C)=O)C(=O)NC2CCN(S(=O)(=O)c3ccc(F)cc3)CC2)c1OC (stereo not given) | -2 | -11 | 1 | -25 | -4 | -11
Cc1ccc2c(C)c(C(=O)Nc3ccc(S(=O)(=O)Nc4onc(C)c4C)cc3)oc2c1 | 65* | -2 | / | 0 | / | -10
Clc1ccc(-n2ncc3c(NCCN4CCOCC4)ncnc32)cc1 | -13 | 11 | -5 | 21 | 86* | -1
CN1C(=O)/C(=C/c2ccccc2OCc2cccc(F)c2)N(C)C1=S | 19 | 6 | -3 | 3 | 80* | 10
Cc1cc(C(=O)Nc2ccccc2C(=O)N2CCCCC2)ccc1[N+](=O)[O-] | -9 | 4 | -5 | -4 | -2 | 8
COc1c(F)c(F)c(C(=O)Nc2ccc(N3CCN(Cc4ccccc4)CC3)cc2)c(F)c1F | -5 | / | 40 | 6 | 52* | 36
Cn1c(N)c(C(C[N+](=O)[O-])c2ccccc2Cl)c(=O)n(C)c1=O (stereo not given) | -15 | 20 | 4 | 14 | / | -3
O=C(C(=O)N1CCN(c2cccc(Cl)c2)CC1)N1CCCCC1 | 1 | -8 | -6 | 3 | 6 | -9
O=c1cc(N=Nc2ccc(Cl)cc2)[nH]c(=O)[nH]1 | 97* | 116* | 10 | / | / | 35
OCCC1CN(CC(c2ccccc2)c2ccccc2)CCN1C1CCCC1 (stereo not given) | 5 | -4 | 0 | -14 | 87* | -17
Cc1ccc(C)c(NC(=O)CN(C)C(=O)CN2C(=O)C3CCCCC3C2=O)c1 (stereo not given) | -5 | -5 | -6 | 8 | / | -11

Compound activity from PubChem BioAssay.
